Laboratory results: ChEMBL document CHEMBL4118248, “Small Molecule Proprotein Convertase Subtilisin/Kexin Type 9 (PCSK9) Inhibitors: Hit to Lead Optimization of Systemic Agents” (J Med Chem, 2018)
pIC50, pKi: −log10 of the molar value.

Legend:
[1] = Lipophilicity, log D of the compound by shake flask method; assay type: physicochemical; settings: octanol/water
How it was run: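 LogD measured by the shake-flask method.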

[2] = Intrinsic clearance in rat liver microsomes; assay type: ADME, microsome; settings: read-out: CLH
[3] = Intrinsic clearance in human liver microsomes; assay type: ADME, microsome; settings: read-out: CLH
[4] = target: 80S Ribosome; test: Binding affinity to 80S ribosome in human HuH7 cells harboring pCMV-truncated human PCSK9 (1 to 152 residues)-proLuc assessed as inhibition of PCSK9 mRNA translation after overnight incubation by luciferase reporter gene assay; assay type: cell-based; settings: huh-7
How it was run: (§1)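 Huh7 cells stably carry human PCSK9 prodomain (aa 1-152) fused to firefly luciferase (aa 2-550) in pcDNA3.1, kept under 900 µg/mL Geneticin. Plated 10,000/well in phenol red-free DMEM/10% FBS and left 4 h, then compound added (top final 20 µM, 0.5% DMSO). Incubated overnight at 37 °C, luminescence read with SteadyGlo.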

[5] = target: T1, Voltage-gated inwardly rectifying potassium channel KCNH2 (Homo sapiens, UniProt Q12809); test: Inhibition of dofetilide binding to human ERG by fluorescence polarization assay
[6] = target: 80S Ribosome; test: Binding affinity to 80S ribosome in human HuH7 cells assessed as inhibition of PCSK9 mRNA translation after overnight incubation by ELISA; assay type: cell-based; settings: huh-7
How it was run: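 Huh7 cells kept in high-glucose DMEM, 10% BSA-free FBS, 2 mM L-glutamine, pen/strep at 37 °C, 5% CO2. Plated 7,500/well with compound or vehicle and incubated overnight (16-20 h). Secreted PCSK9 in the medium read by AlphaLISA: two antibodies to different mature-PCSK9 epitopes, biotinylated antibody 3 nM final, acceptor beads 10 µg/mL, 0.5 h rt; streptavidin donor beads 40 µg/mL, 1 h rt.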

[7] = test system: Bone marrow cell; test: Cytotoxicity against rat bone marrow cells assessed as reduction in cell viability after 72 hrs by CellTiter-Glo assay; assay type: cell-based
[8] = target: T2, 80S Ribosome (Homo sapiens) (UniProt P08865+P42677+P62753+P15880+P23396+P61247+P62701+P22090+P46782+P62081+P62241+P46781+P46783+P62280+P25398+P62277+P62263+P62841+P62244+P62249+P08708+P62269+P39019+P60866+P63220+P62266+P62847+P62851+P62854+P62979+P62857+P62273+P62861+P39023+P36578+P46777+Q02878+P18124+P62424+P62917+P32969+P27635+P62906+P62913+P30050+P26373+P40429+P50914+P61313+P18621+Q07020+Q02543+P84098+P46778+P35268+P62829+P62750+P83731+P61254+P61353+P46776+P46779+P47914+P62888+P62899+P62910+P49207+P42766+P18077+Q9Y3U8+P83881+P61927+P61513+P63173+P62891+P62945+P05388+P05386); test: Binding affinity to 80S ribosome in human HuH7 cells harboring pCMV-truncated human PCSK9 (1 to 152 residues)-proLuc assessed as inhibition of PCSK9 mRNA translation at 20 uM after overnight incubation by luciferase reporter gene assay relative to control; assay type: cell-based; settings: Huh-7; how it was run: as §1
[9] = target: T2, 80S Ribosome (Homo sapiens); test: Binding affinity to 80S ribosome in human HuH7 cells assessed as inhibition of PCSK9 mRNA translation at 20 uM after overnight incubation by ELISA relative to control; assay type: cell-based; settings: Huh-7
[10] = test system: Rattus norvegicus; test: Toxicity in Crl:CD(SD) rat assessed as single cell necrosis in crypt cells in ileum at 50 mg/kg/day, po daily via gavage for 14 days measured on day 15 post last dose; assay type: organism-based; settings: in vivo, 336 h
[11] = test system: Rattus norvegicus; test: Toxicity in Crl:CD(SD) rat assessed as discolored/mottled liver at 50 mg/kg/day, po daily via gavage for 14 days measured on day 15 post last dose; assay type: organism-based; settings: in vivo, 336 h
How it was run: (§2)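 Male rats, 5 per group, given vehicle or compound at 50 mg/kg/day by oral gavage for 14 days. Mortality, clinical signs and hematology monitored throughout. Necropsy on day 15 with microscopy of bone marrow, ileum, duodenum, jejunum and liver. Toxicokinetics at 1, 3, 6 and 24 h post-dose on day 14.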

[12] = test system: Rattus norvegicus; test: Toxicity in Crl:CD(SD) rat assessed as hepatocyte vacuolation at 50 mg/kg/day, po daily via gavage for 14 days measured on day 15 post last dose; assay type: organism-based; settings: in vivo, 336 h; how it was run: as §2
[13] = Apparent permeability in RRCK cells; assay type: ADME, cell-based, Canis lupus familiaris, MDCKII-LE; settings: dog, MDCK
How it was run: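 Passive permeability measured in RRCK cells, a modified Madin-Darby canine kidney line; Papp reported in 10^-6 cm/s.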

[14] = Permeability from apical to basolateral side in MDCK cells harboring MDR1; assay type: ADME, cell-based, Canis lupus familiaris; settings: dog, read-out: permeability
How it was run: (§3)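 Bidirectional permeability across MDR1-transfected MDCK monolayers, apical-to-basolateral and basolateral-to-apical; Papp reported in 10^-6 cm/s.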

[15] = Permeability from basolateral to apical side in MDCK cells harboring MDR1; assay type: ADME, cell-based, Canis lupus familiaris; settings: dog, read-out: permeability; how it was run: as §3
[16] = target: T3, Cytochrome P450 1A2 (Homo sapiens, UniProt P05177); test: Inhibition of CYP1A2 (unknown origin); assay type: ADME
T3 sequence (P05177 whole entry): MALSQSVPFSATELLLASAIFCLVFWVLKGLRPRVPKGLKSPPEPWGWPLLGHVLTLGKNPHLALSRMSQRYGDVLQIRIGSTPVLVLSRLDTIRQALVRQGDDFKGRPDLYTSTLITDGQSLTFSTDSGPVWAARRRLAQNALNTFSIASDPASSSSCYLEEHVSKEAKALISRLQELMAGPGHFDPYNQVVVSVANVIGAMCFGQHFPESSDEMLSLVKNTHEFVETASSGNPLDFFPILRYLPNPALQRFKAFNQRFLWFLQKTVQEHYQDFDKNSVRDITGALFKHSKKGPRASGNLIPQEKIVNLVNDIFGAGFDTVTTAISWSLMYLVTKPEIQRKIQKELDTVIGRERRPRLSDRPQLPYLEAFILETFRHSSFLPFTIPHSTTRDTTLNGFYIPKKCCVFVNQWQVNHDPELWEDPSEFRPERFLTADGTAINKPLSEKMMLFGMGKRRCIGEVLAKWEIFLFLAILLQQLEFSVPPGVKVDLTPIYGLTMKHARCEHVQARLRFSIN
How it was run: (§4)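 Inhibition of CYP1A2, 2D6, 2C9 and 3A4 reported as IC50, or as percent inhibition at 3 µM.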

[17] = target: Cytochrome P450 2D6 (Homo sapiens, UniProt P10635); test: Inhibition of CYP2D6 (unknown origin); assay type: ADME; how it was run: as §4
[18] = target: Cytochrome P450 2C9 (Homo sapiens, UniProt P11712); test: Inhibition of CYP2C9 (unknown origin); assay type: ADME; how it was run: as §4
[19] = target: Cytochrome P450 3A4 (Homo sapiens, UniProt P08684); test: Inhibition of CYP3A4 (unknown origin); assay type: ADME; how it was run: as §4
[20] = Fraction unbound in rat plasma; assay type: ADME, cell-free
How it was run: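 Unbound fraction measured in rat plasma.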

[21] = target: T1, Voltage-gated inwardly rectifying potassium channel KCNH2; test: Inhibition of human ERG by patch clamp method
[22] = Selectivity index, ratio of IC50 for cytotoxicity against rat bone marrow cells to IC50 for 80S ribosome in human HuH7 cells harboring pCMV-truncated human PCSK9 (1 to 152 residues)-proLuc; assay type: toxicity, cell-based; settings: read-out: Ratio IC50
[23] = target: CYP2C9 (Homo sapiens, UniProt P11712); test: Inhibition of CYP2C9 (unknown origin) at 3 uM relative to control; assay type: ADME; how it was run: as §4
[24] = target: CYP3A4 (Homo sapiens, UniProt P08684); test: Inhibition of CYP3A4 (unknown origin) at 3 uM relative to control; assay type: ADME; how it was run: as §4
[25] = target: T4, CYP1A2 (Homo sapiens, UniProt P05177); test: Inhibition of CYP1A2 (unknown origin) at 3 uM relative to control; assay type: ADME; how it was run: as §4
T4 sequence (P05177 whole entry): T3 sequence (P05177 whole entry)

[26] = target: CYP2D6 (Homo sapiens, UniProt P10635); test: Inhibition of CYP2D6 (unknown origin) at 3 uM relative to control; assay type: ADME; how it was run: as §4
Sequence of CYP2D6 (P10635 whole entry): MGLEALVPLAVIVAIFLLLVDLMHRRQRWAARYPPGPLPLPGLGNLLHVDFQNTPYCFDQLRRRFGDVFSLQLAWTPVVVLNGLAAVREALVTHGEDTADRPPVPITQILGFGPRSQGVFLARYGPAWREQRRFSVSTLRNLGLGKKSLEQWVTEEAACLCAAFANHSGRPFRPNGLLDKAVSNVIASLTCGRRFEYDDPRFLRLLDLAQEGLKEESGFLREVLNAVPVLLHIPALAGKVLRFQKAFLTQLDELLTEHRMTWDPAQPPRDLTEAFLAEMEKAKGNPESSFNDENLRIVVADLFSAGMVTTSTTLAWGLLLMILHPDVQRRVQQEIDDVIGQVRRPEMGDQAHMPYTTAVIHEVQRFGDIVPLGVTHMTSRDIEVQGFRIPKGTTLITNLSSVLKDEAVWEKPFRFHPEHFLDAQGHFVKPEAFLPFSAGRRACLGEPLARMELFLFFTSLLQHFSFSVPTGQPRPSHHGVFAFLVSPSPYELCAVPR

T1 sequence (Q12809 whole entry): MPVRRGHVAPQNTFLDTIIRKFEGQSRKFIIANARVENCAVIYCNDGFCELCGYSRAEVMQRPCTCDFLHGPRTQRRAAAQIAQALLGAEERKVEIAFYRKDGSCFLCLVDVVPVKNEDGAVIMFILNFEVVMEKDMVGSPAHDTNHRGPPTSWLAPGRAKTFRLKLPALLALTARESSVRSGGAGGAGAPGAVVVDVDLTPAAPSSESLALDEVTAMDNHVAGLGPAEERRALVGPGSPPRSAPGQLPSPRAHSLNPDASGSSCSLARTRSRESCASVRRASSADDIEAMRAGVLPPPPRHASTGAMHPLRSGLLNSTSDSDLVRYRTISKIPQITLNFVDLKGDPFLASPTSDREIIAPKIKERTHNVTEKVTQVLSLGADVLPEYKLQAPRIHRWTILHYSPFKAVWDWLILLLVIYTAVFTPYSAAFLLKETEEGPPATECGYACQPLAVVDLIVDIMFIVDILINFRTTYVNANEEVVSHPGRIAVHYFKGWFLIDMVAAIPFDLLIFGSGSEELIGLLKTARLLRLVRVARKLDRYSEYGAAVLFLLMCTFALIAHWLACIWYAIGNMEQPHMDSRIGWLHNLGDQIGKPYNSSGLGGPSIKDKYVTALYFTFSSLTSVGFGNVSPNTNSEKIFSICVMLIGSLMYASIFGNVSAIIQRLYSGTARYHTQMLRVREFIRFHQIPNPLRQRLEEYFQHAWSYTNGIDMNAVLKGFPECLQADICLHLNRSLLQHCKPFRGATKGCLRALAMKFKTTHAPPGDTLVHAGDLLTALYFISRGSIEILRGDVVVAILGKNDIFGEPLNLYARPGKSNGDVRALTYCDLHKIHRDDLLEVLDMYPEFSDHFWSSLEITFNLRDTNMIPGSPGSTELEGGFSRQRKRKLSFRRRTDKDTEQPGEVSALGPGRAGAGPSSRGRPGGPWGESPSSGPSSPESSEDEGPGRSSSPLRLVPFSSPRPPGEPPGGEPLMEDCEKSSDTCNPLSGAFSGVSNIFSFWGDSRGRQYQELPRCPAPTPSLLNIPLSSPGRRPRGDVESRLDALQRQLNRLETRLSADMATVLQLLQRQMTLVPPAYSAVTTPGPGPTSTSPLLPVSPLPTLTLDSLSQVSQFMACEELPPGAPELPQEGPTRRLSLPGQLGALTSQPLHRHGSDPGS
Sequence of Cytochrome P450 2D6 (P10635 whole entry): as the sequence (P10635 whole entry) above
Sequence of Cytochrome P450 2C9 (P11712 whole entry): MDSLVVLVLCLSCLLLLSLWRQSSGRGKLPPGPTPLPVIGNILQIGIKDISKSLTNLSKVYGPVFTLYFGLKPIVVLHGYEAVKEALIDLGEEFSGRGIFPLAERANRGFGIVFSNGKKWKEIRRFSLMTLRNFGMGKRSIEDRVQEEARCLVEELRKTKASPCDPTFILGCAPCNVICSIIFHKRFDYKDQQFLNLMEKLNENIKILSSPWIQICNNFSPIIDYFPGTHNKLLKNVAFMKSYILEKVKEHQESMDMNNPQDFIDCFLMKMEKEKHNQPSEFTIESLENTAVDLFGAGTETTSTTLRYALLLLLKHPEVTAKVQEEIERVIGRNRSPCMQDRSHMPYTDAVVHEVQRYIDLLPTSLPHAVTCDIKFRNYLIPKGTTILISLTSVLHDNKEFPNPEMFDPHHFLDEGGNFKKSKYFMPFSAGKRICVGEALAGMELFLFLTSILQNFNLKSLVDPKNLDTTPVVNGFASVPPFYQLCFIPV
Sequence of CYP2C9 (P11712 whole entry): as above
Sequence of CYP3A4 (P08684 whole entry): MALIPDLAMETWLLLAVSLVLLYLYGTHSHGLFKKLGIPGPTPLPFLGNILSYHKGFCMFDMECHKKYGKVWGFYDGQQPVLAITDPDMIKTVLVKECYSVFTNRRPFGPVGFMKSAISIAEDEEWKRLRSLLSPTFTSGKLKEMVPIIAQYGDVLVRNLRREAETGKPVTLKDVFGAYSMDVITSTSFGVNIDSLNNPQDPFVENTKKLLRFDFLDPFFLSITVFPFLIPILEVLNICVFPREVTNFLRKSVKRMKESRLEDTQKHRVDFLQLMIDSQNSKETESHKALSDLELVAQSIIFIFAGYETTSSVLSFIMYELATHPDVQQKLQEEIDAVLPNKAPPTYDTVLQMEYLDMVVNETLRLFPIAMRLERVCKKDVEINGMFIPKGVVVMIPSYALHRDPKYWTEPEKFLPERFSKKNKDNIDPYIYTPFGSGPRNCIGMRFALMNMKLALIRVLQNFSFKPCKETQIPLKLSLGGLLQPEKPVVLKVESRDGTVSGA
Sequence of Cytochrome P450 3A4 (P08684 whole entry): as above

| SMILES | logD [1] | microsomal CLint [2] | microsomal CLint [3] | pIC50 [4] | pKi [5] | pIC50 [6] | pIC50 [7] | other results |
| --- | --- | --- | --- | --- | --- | --- | --- | --- |
| O=C(c1ccc(-c2cnccn2)cc1)N(c1nccc2ccccc12)[C@@H]1CCCNC1 | 0.7 | 123 µL/min/mg | 11 µL/min/mg | 5.37 | < 4.40 | 5.03 | < 4.70 |  |
| O=C(c1ccc(-c2ccccc2)cc1)N(c1nccc2ccccc12)[C@@H]1CCCNC1 | 2.5 | 57.7 µL/min/mg | 10.7 µL/min/mg |  | 5.66 |  |  | inhibition [8]: 54%; inhibition [9]: 39% |
| O=C(c1ccc(-n2nnc3cccnc32)nc1)N(c1ncccc1Cl)[C@@H]1CCCNC1 | 0.1 | 14.7 µL/min/mg | < 8 µL/min/mg | 5.39 | 4.90 | 5.03 |  |  |
| Cc1cnc2c(c1)nnn2-c1ccc(C(=O)N(c2ncccc2Cl)[C@@H]2CCCNC2)cc1 | 1.2 | 16.5 µL/min/mg | 8.8 µL/min/mg | 6.39 | 5.48 | 6.11 | < 4.71 | Activity [10]: Non-Toxic; Activity [11]: Toxic; Activity [12]: Toxic |
| CNc1cncc(-c2ccc(C(=O)N(c3ncccc3Cl)[C@@H]3CCCNC3)cc2)n1 | 1.07 |  | 8.7 µL/min/mg |  | 4.42 | 5.51 | 4.71 |  |
| Cn1cc(-c2ccc(C(=O)N(c3nccc4ccccc34)[C@@H]3CCCNC3)cc2)cn1 | 0.9 |  | 13.3 µL/min/mg | 5.97 | 4.80 | 5.62 | 5.54 |  |
| O=C(c1ccc(-n2nnc3cccnc32)cc1)N(c1ncccc1Cl)[C@H]1CCCNC1 |  |  |  |  |  |  | < 4.70 | inhibition [8]: 61%; inhibition [9]: 24%; Activity [10]: Non-Toxic; Activity [11]: Toxic |
| O=C(c1ccc(-n2nnc3cccnc32)cn1)N(c1ncccc1Cl)[C@@H]1CCCNC1 | 0.3 | 15.3 µL/min/mg | < 8 µL/min/mg | 6.15 | 4.54 | 5.84 | < 4.90 | Activity [10]: Non-Toxic; Activity [11]: Toxic |
| Cc1cncc(-c2ccc(C(=O)N(c3ncccc3Cl)[C@@H]3CCCNC3)cc2)n1 | 0.8 to 1.37 |  | < 8 µL/min/mg |  | 4.42 | 5.55 | 4.36 | Papp [13]: 10.5 ×10⁻⁶ cm/s; Papp A→B [14]: 0.7 ×10⁻⁶ cm/s; Papp B→A [15]: 20 ×10⁻⁶ cm/s; pIC50 [16]: < 4.52; pIC50 [17]: < 4.52; pIC50 [18]: < 4.52; pIC50 [19]: < 4.52; fraction unbound [20]: 0.41; pIC50 [21]: 4.22 |
| O=C(c1ccc(-n2nnc3cccnc32)cc1)N(c1nccc2ccccc12)[C@@H]1CCCNC1 | 1.4 |  | 21.8 µL/min/mg | 6.41 | 4.80 | 6.05 |  |  |
| O=C(c1ccc(-c2cnn3cccnc23)cc1)N(c1nccc2ccccc12)[C@@H]1CCCNC1 | 1.1 | 31.2 µL/min/mg | 14.5 µL/min/mg | 6.16 | 5.27 | 5.89 | 5.85 |  |
| Cc1ccc2nnn(-c3ccc(C(=O)N(c4ncccc4Cl)[C@@H]4CCCNC4)cc3)c2n1 | 1.2 | 38.5 µL/min/mg | 9 µL/min/mg | 6.35 | 4.47 | 6.05 | 6.00 | selectivity ratio [22]: 2 |
| COc1ccc(CCC(=O)N(c2nccc3ccccc23)[C@@H]2CCCNC2)cc1 | 1.1 | > 510 µL/min/mg | 20.6 µL/min/mg | 5.58 | 4.89 | 5.08 | < 4.70 | Papp [13]: 5.4 ×10⁻⁶ cm/s; inhibition at 3 µM [23]: < 20%; inhibition at 3 µM [24]: < 20%; inhibition at 3 µM [25]: < 20%; inhibition at 3 µM [26]: < 20% |
